Test results from ChEMBL document CHEMBL3272214, “2-Deaminoactinomycin D, synthesis and interaction with deoxyribonucleic acid” (J Med Chem, 1977).
The source made the active and inactive calls. The rule behind the calls is not given here. *1 amine or outer side, *2 acyl side, *3 side chain or, on linkers, in order; H or OH if unused. Where a SMILES comes first, the peptide text is derived from it. Bridges are numbered along the chain shown (N, C = ends). Roman numbers before positions name the chains, in order. [ ]: non-standard residue; d: D form. Actinocin(1to9) = Cc1c2oc3c(C)ccc(C(=O)[*:2])c3nc-2c(C(=O)[*:1])c(N)c1=O; NMeV = CN[C@H](C(=O)O)C(C)C; Sar = CNCC(=O)O

Key:
Calf thymus DNA [1] = assay: Binding affinity to calf thymus DNA assessed as change in melting temperature at 5.2 X 10^-6 M by thermal denaturation assay; format: nucleic-acid assay; details: Bos taurus
Method in brief: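 Calf thymus DNA filtered, concentration set by A259 (ε 6800). Drug in Me2SO diluted into 0.01 M phosphate pH 7.0. Final: drug 5.2×10⁻⁶ M, DNA 5.2×10⁻⁵ M (P), EDTA 1×10⁻⁵ M, 5% Me2SO. Equilibrated at 50 °C, then heated at 18 °C/h while absorbance was recorded. Tm corrected for volume expansion, temperature lag and baseline. ΔTm = Tm(complex) − Tm(DNA).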

L1210 [2] = assay: Inhibition of RNA synthesis in mouse L1210 cells assessed as [3H]-uridine incorporation preincubated for 3 hrs before [3H]-uridine addition measured after 1 hr by scintillation spectrometric analysis; format: functional; details: read-out: ED50 (the source's name)
Method in brief: (§1)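 L1210 cell assay run by a previously described method. Compounds were dissolved in Me2SO and diluted in growth medium to a final 1% Me2SO. The value reported is ED50.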

Escherichia coli = assay: Induction of Escherichia coli omega enzyme-mediated relaxation of Escherichia coli (RR1) pBR313 closed circular DNA at 40 X 10^-12 mol preincubated for 10 mins followed by enzyme-addition measured after 30 mins by agarose gel electrophoretic analysis
Method in brief: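 Plasmid pBR313 was isolated from E. coli RR1 cleared lysate by agarose A50 gel filtration. 1.10 μg DNA in 80 mM potassium phosphate pH 7.6, 3 mM MgCl2, 1 mM EDTA was preincubated with drug (40×10⁻¹² mol) for 10 min at 37 °C. About 300 units of ω enzyme were added for 30 min. The reaction was stopped with EDTA and phenol/chloroform extracted. Read-out was 0.7% agarose slab gel electrophoresis with ethidium staining, compared with ethidium bromide.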

Calf thymus DNA [3] = assay: Binding affinity to calf thymus DNA at 10:1 DNA to drug molar ratio by circular dichroism spectroscopic analysis; format: nucleic-acid assay; details: Bos taurus
L1210 [4] = assay: Inhibition of DNA synthesis in mouse L1210 cells assessed as [3H]-thymidine incorporation preincubated for 3 hrs before [3H]-thymidine addition measured after 1 hr by scintillation spectrometric analysis; format: functional; details: read-out: ED50 (the source's name); method in brief: as §1
P388 [5] = assay: Antitumor activity against mouse P388 cells allografted in mouse assessed as increase in life span at 1.94 mg/kg administered qd on day 1, 5 and 9 relative to control; format: functional; details: P388, 24 h
Method in brief: (§2)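 In vivo testing in tumour-bearing mice was run by the NCI Division of Cancer Treatment. Drug was given on a QD 1, 5, 9 schedule, and 15 mg/kg was the highest dose tested. Toxicity was judged by weight loss of treated animals. Activity is expressed as % increase in life-span (ILS) over untreated tumour-bearing controls.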

P388 [6] = assay: Antitumor activity against mouse P388 cells allografted in mouse assessed as increase in life span at 15 mg/kg administered qd on day 1, 5 and 9 relative to control; format: functional; details: P388, 24 h; method in brief: as §2
Mus musculus = assay: Toxicity in mouse allografted with mouse P388 cells assessed as weight loss at 1.94 to 15 mg/kg administered qd on day 1, 5 and 9; format: organism-based; set-up: dose 1.94-15 mg/kg
Method in brief: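 Mice were dosed on a QD 1, 5, 9 schedule at doses up to 15 mg/kg. Toxicity was judged by weight loss of treated animals.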

Calf thymus DNA [7] = assay: Binding affinity to calf thymus DNA by NMR spectroscopic analysis; format: nucleic-acid assay; details: Bos taurus
P388 [8] = assay: Antitumor activity against mouse P388 cells allografted in mouse assessed as increase in life span at 0.108 mg/kg administered qd on day 1, 5 and 9 relative to control; format: functional; details: P388, 24 h; method in brief: as §2

## Cc1c2oc3c(C)ccc(C(=O)N[C@@H]4C(=O)N[C@H](C(C)C)C(=O)N5CCC[C@H]5C(=O)N(C)CC(=O)N(C)[C@@H](C(C)C)C(=O)O[C@@H]4C)c3nc-2c(C(=O)N[C@@H]2C(=O)N[C@H](C(C)C)C(=O)N3CCC[C@H]3C(=O)N(C)CC(=O)N(C)[C@@H](C(C)C)C(=O)O[C@@H]2C)c(Cl)c1=O
Calf thymus DNA [1]
  ΔTm: 1.6 °C
L1210 [2]
  EC50: 13 µM
Escherichia coli
  Activity: Active
Calf thymus DNA [3]
  Activity: Active
L1210 [4]
  EC50: 86 µM

## Cc1c2oc3c(C)ccc(C(=O)N[C@@H]4C(=O)N[C@H](C(C)C)C(=O)N5CCC[C@H]5C(=O)N(C)CC(=O)N(C)[C@@H](C(C)C)C(=O)O[C@@H]4C)c3nc-2c(C(=O)N[C@@H]2C(=O)N[C@H](C(C)C)C(=O)N3CCC[C@H]3C(=O)N(C)CC(=O)N(C)[C@@H](C(C)C)C(=O)O[C@@H]2C)c(O)c1=O
Calf thymus DNA [1]
  ΔTm: 0 °C
L1210 [2]
  EC50: 24 µM
L1210 [4]
  EC50: > 100 µM

## Cc1c2oc3c(C)ccc(C(=O)N[C@@H]4C(=O)N[C@H](C(C)C)C(=O)N5CCC[C@H]5C(=O)N(C)CC(=O)N(C)[C@@H](C(C)C)C(=O)O[C@@H]4C)c3nc-2c(C(=O)N[C@@H]2C(=O)N[C@H](C(C)C)C(=O)N3CCC[C@H]3C(=O)N(C)CC(=O)N(C)[C@@H](C(C)C)C(=O)O[C@@H]2C)cc1=O
P388 [5]
  ILS at 1.94 mg/kg: 46%
Calf thymus DNA [1]
  ΔTm: 9.9 °C
P388 [6]
  ILS at 15 mg/kg: 92%
Mus musculus
  Activity: Non-toxic
L1210 [2]
  EC50: 0.7 µM
Escherichia coli
  Activity: Active
Calf thymus DNA [3]
  Activity: Active
Calf thymus DNA [7]
  Activity: Active
L1210 [4]
  EC50: 63 µM

## Cc1c2oc3c(C)ccc(C(=O)N[C@@H]4C(=O)N[C@H](C(C)C)C(=O)N5CCC[C@H]5C(=O)N(C)CC(=O)N(C)[C@@H](C(C)C)C(=O)O[C@@H]4C)c3nc-2c(C(=O)N[C@@H]2C(=O)N[C@H](C(C)C)C(=O)N3CCC[C@H]3C(=O)N(C)CC(=O)N(C)[C@@H](C(C)C)C(=O)O[C@@H]2C)c(N)c1=O [DACTINOMYCIN] (I: T[dV]P[Sar][NMeV] / II: T[dV]P[Sar][NMeV]; ester I:1-I:C, II:1-II:C; linker I:N-II:N via Actinocin(1to9))
Calf thymus DNA [1]
  ΔTm: 7.1 °C
L1210 [2]
  EC50: 0.009 µM
Escherichia coli
  Activity: Active
L1210 [4]
  EC50: 0.4 µM
P388 [8]
  ILS at 0.108 mg/kg: 100%

## COc1cccc2c1C(=O)c1c(O)c3c(c(O)c1C2=O)C[C@@](O)(C(C)=O)C[C@@H]3O[C@H]1C[C@H](N)[C@H](O)[C@H](C)O1
Escherichia coli
  Activity: Active

## CC[n+]1c(-c2ccccc2)c2cc(N)ccc2c2ccc(N)cc21
Escherichia coli
  Activity: Active
